# Measurements as given in PubChem BioAssay AID635 (SRMLSC, 2007).
# The campaign covered roughly 1,300 compounds. About 40 (3%) were called active. The rule behind the calls is not given here. Only a sample is shown. Potency and affinity values are given separately.
# Assay: growth inhibition of wild-type E. coli BW25113 pool, dose response, OD615 (AID 635);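 note: growth measured after 20 h with compound at 37 °C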
# Settings: pooled mutant strains; at 100 µM (top of the series)
# Outline: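 Material: Keio BW25113 knockout pool, 1,275 strains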
row,SMILES,growth inhibition
1,Cc1cc(N2CCCCC2)n2ncc(-c3ccccc3)c2n1,1.76% (inactive)
2,COc1ccccc1N1CCN(C(c2ccccc2Cl)c2nnnn2C(C)(C)C)CC1 (configuration not stated),-0.1% (inactive)
3,CC(C)OCCCNc1ncnc2c1[nH]c1ccc(F)cc12,-0.56% (inactive)
4,COc1cc(NS(=O)(=O)c2ccc(NC(=O)COc3ccccc3Cl)cc2)nc(OC)n1,-7.59% (inactive)
5,COc1cccc(-c2cc(C(=O)N3CCc4ccccc4C3)no2)c1,-1.57% (inactive)
6,O=C(NC12CC3CC(CC(C3)C1)C2)c1ccccc1O,8.6% (inactive)
7,CC1Cc2ccccc2N1C(=O)Cn1c(=O)oc2cc(S(=O)(=O)NC3CCCC3)ccc21 (configuration not stated),-2.66% (inactive)
8,CCCc1cc(C(=O)N2CCN(c3ccccc3C)CC2)cs1,3.4% (inactive)
9,Cn1cccc1C(=O)Nc1nc(-c2ccccn2)cs1,1.36% (inactive)
10,CC1CCCC(C)N1C(=O)CN1C(=O)C(C)(C)Oc2ccc(C(=O)NC3CCCCC3)cc21 (configuration not stated),-0.3% (inactive)
11,CC1=C(C(=O)OC2CCCCCCC2)C(c2cccc(O)c2)NC(=O)N1 (configuration not stated),3.15% (inactive)
12,OCCn1c(-c2ccc3c(c2)OCO3)csc1=Nc1ccccc1,-0.74% (inactive)
13,COc1ccc2[nH]c(=O)c(CN(C(=O)NC3CCCCC3)C3CCCCC3)cc2c1,-1.14% (inactive)
14,C=CCn1c(SCC(=O)Nc2ccc3c(c2)CCC3)nnc1-c1cccs1,-0.97% (inactive)
15,COc1ccc(NS(=O)(=O)c2ccc3oc(Nc4ccc5c(c4)OCCO5)nc3c2)cc1,-4.76% (inactive)
16,Clc1ccc(OCc2nc(-c3ccccn3)n[nH]2)cc1,3.08% (inactive)
17,N=C(N)c1c(O)n(C2CCCCC2)c(=O)n(C2CCCCC2)c1=O,3.33% (inactive)
18,CCCCN1C(=O)C2ON(c3ccccc3C)C(c3ccco3)C2C1=O (configuration not stated),3.87% (inactive)
19,CCOC(=O)N1CCN(c2nc3ccccc3nc2C(C#N)S(=O)(=O)c2ccc(C)cc2)CC1 (configuration not stated),-1.57% (inactive)
20,O=C(Nc1nc(SCc2ccc(F)cc2)ns1)c1ccco1,8.93% (inactive)
21,CC1(C)CC(=O)C=C(NCCN2CCN(C(=O)Nc3ccc(Cl)c(Cl)c3)CC2)C1,3.54% (inactive)
22,Cc1cccc(N(C)C(=O)c2cc3cc4ccc(C)cc4nc3o2)c1,-7.96% (inactive)

row,SMILES,growth inhibition
1,O=C(c1cccs1)N(Cc1nc2sc3c(c2c(=O)[nH]1)CCCC3)C1CCCC1,-3.44% (inactive)
2,Brc1cc(Br)c2ncnc(N3CCCCC3)c2c1,1.95% (inactive)
3,CN1CCN(CC(=O)N2CCn3c4c(c5cc(C6CCCCC6)ccc53)CCCC42)CC1 (configuration not stated),1.85% (inactive)
4,Cc1ccc(S(=O)(=O)NCCSc2nnnn2-c2cc(C)ccc2C)cc1,1.62% (inactive)
5,COc1cccc(-c2csc(N3CCN(C(=O)C4CCCCC4)CC3)n2)c1,-1.87% (inactive)
6,Cc1ccc(Nc2nc(CSc3nnnn3-c3ccccc3)cs2)cc1,-12.4% (inactive)
7,Cc1cccc(NC(=O)CSc2nnc(-c3cc(C)n(-c4ccccc4)c3C)o2)c1C,0.15% (inactive)
8,COc1cccc(NC(=O)N2CCN(c3cccc(C)c3C)CC2)c1,-2.15% (inactive)
9,O=C1OC(c2ccc(O)cc2)(c2ccc(O)cc2)c2ccccc21,0.54% (inactive)
10,OC(COc1ccc(Cl)c2ccccc12)CN1CCN(c2ccccn2)CC1 (configuration not stated),-3.05% (inactive)
11,CCN(CC)c1nc(N)c2c(N)nc3c(c2c1C#N)CC(c1ccccc1)O3 (configuration not stated),9.58% (inactive)
12,Cc1ccc(SCC(=O)N(Cc2nc(-c3ccccc3)no2)C(C)C)cc1,3.99% (inactive)
13,O=C(c1ccc(COc2c(F)c(F)cc(F)c2F)o1)N1CCN(c2ccc(Cl)cc2)CC1,-6.87% (inactive)
14,COC(=O)c1ccc(OC)c(CSc2nnc(COc3ccccc3)o2)c1,0.08% (inactive)
15,CC(C)(C)c1cc(C(F)(F)F)nc(SCCCNC(=O)c2ccco2)n1,6.78% (inactive)
16,CCCN(CCC)S(=O)(=O)c1ccc(C(=O)Nc2nnc(-c3cccc(OC)c3)o2)cc1,-1.14% (inactive)
17,O=S(=O)(Nc1cc(Cl)ccc1N1CCCCC1)c1cccs1,3.05% (inactive)
18,Cc1cc(C)c(O)c(-c2cc(C(=O)Nc3ccc(S(=O)(=O)N4CCOCC4)cc3)[nH]n2)c1,3.2% (inactive)
19,Cc1ccccc1OCCCN1C(=O)C(=O)c2cccc(C)c21,-1.21% (inactive)
20,Cc1ccc2nc(NC(=O)CNS(=O)(=O)c3ccc(Br)s3)sc2c1,1.78% (inactive)
21,CCOc1cc(C)c(C(C)C)cc1S(=O)(=O)N1CC(C)OC(C)C1 (configuration not stated),3.51% (inactive)
22,CN(C)c1nc(SCCOC(=O)Nc2ccccc2)nc(N(C)C)n1,3.85% (inactive)

row,SMILES,growth inhibition
1,Cc1cc(Cl)cc(C)c1OCCCCn1ccnc1,8.19% (inactive)
2,Cc1csc(NC(=O)c2cccc(Cn3nc(C)c(Br)c3C)c2)n1,1.33% (inactive)
3,COc1nnc(-c2ccc(N3CCCCC3)c(N)c2)c2ccccc12,9.66% (inactive)
4,Cc1cc(=O)[nH]c(SCC(=O)Nc2nc(-c3ccccc3)cs2)n1,4.29% (inactive)
5,Cc1cc(Nc2ccccc2)nc(-c2ccccc2O)n1,1.65% (inactive)
6,Cc1ccc(C)c(SCC(=O)Nc2nnc(-c3ccccc3)o2)c1,6.77% (inactive)
7,c1ccc2oc(SCc3nc4ccccc4s3)nc2c1,-0.66% (inactive)
8,N#Cc1cn(Cc2cccc(Cl)c2)c2ccccc12,7.22% (inactive)
9,COc1ccc(S(=O)(=O)N(Cc2cccs2)C2CCCC2)cc1,3.24% (inactive)
10,CCn1c2ccccc2c2nnc(SCc3ccccc3)nc21,-4.04% (inactive)
11,CCOc1cccc(NC(=O)C2CC(=O)N(C)C(=Nc3cccc(F)c3)S2)c1 (configuration not stated),-8.98% (inactive)
12,O=C(c1cc2ccccc2o1)N1CCN(c2ccccc2Cl)CC1,-2.73% (inactive)
13,CCC(C(=O)Nc1ccccc1OC)n1c(C(=O)OC)cc2ccsc21 (configuration not stated),2.88% (inactive)
14,Cc1noc(C)c1S(=O)(=O)N(CCc1ccccc1)Cc1ccccc1,3.25% (inactive)
15,CC(C)C(C(=O)NCc1ccco1)N(C(=O)CNS(=O)(=O)c1ccc(Cl)cc1)C1CCCC1 (configuration not stated),-9.91% (inactive)
16,COc1ccc(-c2csc(NCc3ccco3)n2)cc1C,-4.35% (inactive)
17,CCCn1nnnc1NC(=O)CSc1ccc(Cl)cc1,1.76% (inactive)
18,CC(C)CCOC(=O)c1c(N)n(CC2CCCO2)c2nc3ccccc3nc12 (configuration not stated),4.63% (inactive)
19,Brc1cccc(-c2n[nH]c(-c3ccccc3)n2)c1,4.22% (inactive)
20,Cc1cccc(N2CCN(C(=O)C34CC5CC(CC(C5)C3)C4)CC2)c1C,4.49% (inactive)
21,COc1ccc2nc(NC(=O)CSc3nnnn3C3CCCCC3)sc2c1,0.18% (inactive)
22,Cc1cc(NC(=O)Cn2nnc3sc4c(c3c2=O)CCC(C(C)(C)C)C4)no1 (configuration not stated),-1.22% (inactive)

row,SMILES,growth inhibition
1,CCn1cc(C(=O)O)c(=O)c2cnc(N3CCN(C(=O)Nc4ccccc4)CC3)nc21,5.46% (inactive)
2,Cc1ccc2c3c1C1(C(=O)N3C(C)(C)CC2C)C(C#N)=C(N)Oc2cc(O)ccc21 (configuration not stated),4.82% (inactive)
3,CCOc1ccc2nc(NC(=O)C(CC)Sc3nc(C)cc(=O)[nH]3)sc2c1 (configuration not stated),0.31% (inactive)
4,COc1ccccc1N1CCN(C(=O)c2cc(-c3cccc(Cl)c3)on2)CC1,-2.98% (inactive)
5,CCOc1ccc(-c2nc(C#N)c(N3CCCCCC3)o2)cc1,-1.95% (inactive)
6,CC(C)c1nc(N2CCN(C(=O)c3ccco3)CC2)c2c3c(sc2n1)CCCC3,4.77% (inactive)
7,COC(=O)c1c(NC(=O)Cc2cccs2)sc2c1CCCC2,4.36% (inactive)
8,O=C(Nc1nc2n(n1)C(c1ccc(Cl)cc1)CC(c1ccc(Cl)cc1)N2)c1ccco1 (configuration not stated),9.43% (inactive)
9,CCOC(=O)c1ccc(-n2[nH]c(-c3ccccc3)cc2=O)cc1,-2.7% (inactive)
10,CC1CN(c2oc(COc3ccc(Cl)cc3Cl)nc2C#N)CC(C)O1 (configuration not stated),-5.37% (inactive)
11,Cc1cccc(Cc2c(C)nc3c(C(=O)NCc4ccco4)cnn3c2C)c1,-6.42% (inactive)
12,Cc1nn(-c2ccccc2)c2sc(C(=O)N(CC(=O)NC(C)(C)C)Cc3ccco3)cc12,-4.44% (inactive)
13,N#Cc1c(NC(NC(=O)c2ccco2)C(=O)c2ccccc2)sc2c1CCCC2 (configuration not stated),1.57% (inactive)
14,CCOC(=O)c1cnc(-n2nc(C)cc2C)nc1NCc1ccccc1,0.66% (inactive)
15,Cc1noc(NS(=O)(=O)c2ccc(NC(=O)Nc3ccc(Cl)c(Cl)c3)cc2)c1C,7.34% (active)
16,O=C(CSc1nc2ccccc2o1)Nc1nc2c(s1)CCCC2,-2.1% (inactive)
17,O=C(CCSc1nc(-c2ccco2)cc(C(F)(F)F)n1)N1CCCc2ccccc21,-1.07% (inactive)
18,CCOC(=O)Cc1ccc(NS(=O)(=O)c2ccc(SC)cc2)cc1,0.18% (inactive)
19,O=C(NC1CCCCCCC1)c1ccccc1O,0.38% (inactive)
20,Oc1ccccc1-c1cc(-c2ccc3c(c2)OCCO3)n[nH]1,5.21% (inactive)
21,CCOC(=O)c1cn(CC)c2cc(N3CCSCC3)c(F)cc2c1=O,3.43% (inactive)
22,O=C(COc1ccccc1)Nc1ccccc1N1CCCCC1,-2.29% (inactive)

row,SMILES,growth inhibition
1,CCOC(=O)C1CN(c2cc3c(cc2F)c(=O)c(C(=O)O)cn3CC)OC1C(=O)OCC (configuration not stated),0.67% (inactive)
2,CCN(C(=O)c1ccc(C(C)(C)C)cc1)c1nnc(Cn2nnc3ccccc32)s1,2.41% (inactive)
3,O=C(CN(C(=O)CNC(=O)c1ccco1)c1ccc(Cl)c(Cl)c1)NC1CCCCC1,1.85% (inactive)
4,CCOC(=O)c1cn(CC)c2cc(N3CCCCC3)c(F)cc2c1=O,-1.4% (inactive)
5,O=C(c1ccco1)N1CCN(c2c(-c3ccccc3)c3cc(Cl)ccc3[nH]c2=O)CC1,0.97% (inactive)
6,O=C(c1ccc2c(=O)n(C3CCCC3)c(=S)[nH]c2c1)N1CCN(C2CCCCC2)CC1,0.27% (inactive)
7,N#Cc1nc(COc2ccc(F)cc2)oc1N1CCN(Cc2ccccc2)CC1,-4.59% (inactive)
8,Cc1ccc(C)c(N2CCN(C(=O)c3ccc(NS(=O)(=O)c4c(C)noc4C)cc3)CC2)c1,3.98% (inactive)
9,COc1cccc(-c2cc(C(=O)N3CC4(C)CC3CC(C)(C)C4)no2)c1 (configuration not stated),0.09% (inactive)
10,Cc1ccc(CN2CCSc3ccc(C(=O)N4CCN(c5ncccn5)CC4)cc32)cc1,-4.07% (inactive)
11,COc1cc(-c2nc(Cc3ccccc3Cl)no2)cc(OC)c1OC,-4.44% (inactive)
12,COC(=O)c1ccc(CSc2nc3ccccc3o2)cc1,-2.69% (inactive)
13,O=C(Nc1cccc(C(F)(F)F)c1)N1CCC(c2nc(-c3ccc(F)cc3)no2)CC1,-2.79% (inactive)
14,N#Cc1ccc(CSc2nnc(-c3cccs3)n2-c2ccccc2)cc1,-1.14% (inactive)
15,CCOC(=O)c1c(NS(=O)(=O)c2cccc(OC)c2)sc2c1CCC2,0.74% (inactive)
16,CCCn1nnc(NC(=O)COc2ccc(C3CCCCC3)cc2)n1,6.61% (inactive)
17,Cc1csc(SCC(=O)Nc2nc(-c3ccccc3)cs2)n1,0.45% (inactive)
18,Cn1c(CSc2nc3ccccc3s2)nc2ccccc21,-7.99% (inactive)
19,Cc1c(NC(=O)Nc2ccc(Cl)c(Cl)c2)c(=O)n(-c2ccccc2)n1C,1.5% (inactive)
